Source: PubChem (several laboratories)
DDE Tn7 FP inh: inhibitors of Tn7 peptide binding to fibrin DD(E), primary screen, biochemical, fluorescence polarization, human fibrin, Tn7 probe; FP displacement of FITC-Tn7 peptide from fibrin DD(E); 0% = median of compound wells per plate; inhibition, % at 8.3 µM; 0.13% of 370,000 active; Fibrinogen beta chain (Homo sapiens), P02675; AID 720508, 2013;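 active means inhibition above the mean of compounds falling within the control limits plus 3 SD of them, cut at about 14% in these data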;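 further: 0% = plate median of compound wells and 100% = 10 µM Aha-Tn7 peptide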
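assay system = human clot-derived fibrin DD(E) complex | quantity = Fibrin-DD(E) at 2 µM final | timing = 10 min preincubation, 3 h with tracer, room temperature | signal = fluorescence polarization | measure = percent inhibition | benchmarks = high control wells with 10 µM unlabelled Aha-Tn7 peptide (full inhibition) | replicates = singlicate testing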
MT1-MMP act inh: blockers of MT1-MMP proenzyme processing, primary screen, HT1080 RFP-PRO-GFP cells, GFP/RFP fluorescence; GFP/RFP ratio change, % at 20 µM; 0.061% of 360,000 active; GFP/RFP ratio fluorescence, overnight; percent of plate control window, DMSO zero; Matrix metalloproteinase-14 (Homo sapiens), P50281;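 active means GFP/RFP ratio change of at least 30% with cell ATP level not reduced by more than half and red fluorescence within 50% of control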
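system = RFP-PRO-GFP reporter HT1080 cells | dosing = 20 µM single dose, 1% DMSO | timing = overnight cell settling, then overnight compound exposure, 37 °C, 5% CO2 | read-out basis = GFP/RFP fluorescence ratio | controls = DMSO and RFP-L50D-GFP cell wells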
DDE Tn6 FP inh: inhibitors of Tn6 peptide binding to fibrin DD(E), primary screen, biochemical, fluorescence polarization, human fibrin, Tn6 probe. Fibrinogen beta chain (Homo sapiens), P02675. Fibrin DD(E) TRITC-Tn6 fluorescence polarization displacement. inhibition, % at 8.3 µM. 0.21% of 370,000 active;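 active means inhibition above a per-campaign cutoff: mean of compounds within control limits plus 3 SD, cut at about 15% in these data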;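 further: 0% = median of all compound wells on the plate and 100% = blocking peptide control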
Neddylation inh: inhibitors of cullin neddylation, primary screen, biochemical, TR-FRET, uHTS, NAE and Ubc12 | NEDD8-conjugating enzyme Ubc12 (Homo sapiens) + NEDD8-activating enzyme E1 regulatory … | calls only at 25 µM | 0.58% of 360,000 active; in the data active means inhibition above about 36%
SKN-1 inh: suppressors of acrylamide-induced Pgst-4::GFP reporter in worms, primary screen, SKN-1 inhibitor project, whole organism, uHTS, GFP/RFP fluorescence ratio, strain VP596; inhibition, % at 21.8 µM; C. elegans VP596 Pgst-4::GFP/RFP ratio, 24 h; 0.49% of 360,000 active;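 active means interference check ratio from 0.5 to 1.5 plus GFP to RFP signal ratio inhibition reaching or exceeding a fixed threshold, cut at about 30% in these data, passing the limit was not always enough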
KLK7 zymogen act: proKLK7 zymogen activators, primary screen, biochemical, fluorescence intensity | Kallikrein-7 (Homo sapiens), P49862 | purified proKLK7, EDANS-DABCYL substrate fluorescence; 100% is mature enzyme control, 0% vehicle | activation, % at 7 µM | 0.9% of 370,000 active | AID 652039, 2013;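 active means activation above the mean of all tested compounds plus 3 SD, computed per campaign excluding outliers beyond control limits, cut at about 13% in these data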
Target sequence (P49862 whole entry, looked up): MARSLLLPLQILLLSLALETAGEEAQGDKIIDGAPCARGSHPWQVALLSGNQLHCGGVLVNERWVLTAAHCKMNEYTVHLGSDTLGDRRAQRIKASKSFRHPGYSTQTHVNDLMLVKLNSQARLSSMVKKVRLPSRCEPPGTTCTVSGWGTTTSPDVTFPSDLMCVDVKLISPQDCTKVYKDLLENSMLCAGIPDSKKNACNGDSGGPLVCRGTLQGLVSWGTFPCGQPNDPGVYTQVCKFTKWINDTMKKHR
Neddyl conf: blockade of NEDD8 conjugation to cullin – biochemical, TR-FRET, single concentration, confirmation. shares compounds with Neddylation inh. TR-FRET cullin neddylation biochemical assay. calls only at 25 µM. 13% of 1,800 active. AID 652217, 2013; in the data active means inhibition above about 40%;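 further: neddylation substrate is the cullin 1 ring ligase complex with SKP2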
Numbers without * were called inactive; i = inactive; x = no result shown; + = active, no number; ! = not confirmed by another sample. Sampled rows, rich in hits. Any-hit rate of the full collection: about 2.2%.

SMILES	DDE Tn7 FP inh	MT1-MMP act inh	DDE Tn6 FP inh	Neddylation inh	SKN-1 inh	KLK7 zymogen act	Neddyl conf
CCOc1cccc2cc(C(=O)N3CCc4ccccc43)c(=O)oc12	4	3	-3	i	47*	1	x
CCOC(=O)c1sc2nccc(N(C)C)c2c1N=CNOCc1ccccc1	-4	0	-1	+	5	-1	i
O=C(CNC(=O)c1ccccc1Br)N/N=C/c1ccccc1O	-2	0	-2	+	2	-48	i
CCOC(=O)C1=C(C)OC(N)=C(C#N)C1c1cc(OC)c2c(c1)OCO2 (stereo unspecified)	-4	-4	-3	i	3	1	x
CC1=CC(c2ccc(Cl)cc2)n2ncnc2N1 (stereo unspecified)	9	-1	5	+	1	0	i
CCCCC(=O)N(C)c1c(CC)nc2c(OCc3ccc(C#N)cc3)cccn12	-5	0	1	i	16	1	x
Cc1ccc(S(=O)(=O)c2cc3c(=O)n4ccccc4nc3n(C)c2=N)cc1	0	1	6	+	3	2	i
Cc1ccc(C(=O)Nc2sc(C)c(-c3ccccc3)c2C(N)=O)cc1[N+](=O)[O-]	-3	3	-6	i	1	1	x
Cc1ccc(C(=O)OCC(=O)Nc2cccc(S(=O)(=O)N3CCOCC3)c2)o1	7	-8	3	i	4	0	x
Clc1ccc(-n2nnc(-c3cccnc3)n2)cc1Cl	0	-2	-7	i	59*	-1	x
O=C(Nc1ccc2oc(-c3cccnc3)nc2c1)c1ccc(Br)o1	-6	0	-4	i	35*	-1	x
CCN(CC)c1ccc(/C=N/NC(=O)C2CC2)cc1	-4	-1	2	+	10	5	+
CCc1ccc(C(C)NC(=O)c2ccc(F)cc2)cc1 (stereo unspecified)	1	4	-8	i	-17	0	x
CN(C)c1ccc(/C=N/NC(=O)C2CC2c2ccccc2)cc1 (stereo unspecified)	6	-2	-9	+	-2	-4	+
COC(=O)c1cc2c(C)nn(-c3ccccc3)c2s1	-3	-2	2	i	-1	-2	x
CCOc1ccc2oc(C(=O)NNC(=O)c3csc(N4CCOCC4)n3)c(C)c2c1	7	-1	-6	+	9	0	i
COC(=O)C1=CNC=C(C(=O)OC)C1c1cccc2ccccc12	5	-8	8	x	30	-1	x
CC1CCCCC12NC(=O)N(CC(=O)OCc1ccc(Br)cc1)C2=O (stereo unspecified)	-5	-2	-2	i	-1	0	x
COc1cc(C(=O)NNC(=S)NC(=O)c2ccc(F)cc2)cc(OC)c1OC	0	5	-6	+	-6	0	i
O=C(c1ccc(=O)[nH]c1)N1CCN(S(=O)(=O)c2ccccc2)CC1	5	2	4	i	15	0	x
CC1CCCCN1S(=O)(=O)c1ccc(C(=O)N(CCCN(C)C)c2nc3cc4c(cc3s2)OCO4)cc1 (stereo unspecified)	4	-1	4	i	1	1	x
CCOC1=C2CN(S(=O)(=O)c3ccc(C)cc3)C(c3ccccc3)CC2N(S(=O)(=O)c2ccccc2Cl)C(c2ccccc2)C1 (stereo unspecified)	0	7	-2	i	8	0	x
